# From ChEMBL document CHEMBL4513216, “Probing the Open Global Health Chemical Diversity Library for Multistage-Active Starting Points for Next-Generation Antimalarials” (ACS Infect Dis, 2020)
# Assay: Toxicity liver stage against HepG2, at 10uM
# Type: cell-based
# Design: test concentration 10 uM, cell line HepG2-A16-CD81EGFP
# Conditions: human, HepG2-A16-CD81EGFP cells; read-out: INHIBITION
# How it was run: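 Uninfected HepG2-A16-CD81EGFP cells, 3 × 10^3 per well, 1536-well, plated on prespotted compound at 10 μM final, parasite-free screening media added to match infected plates; puromycin 10 μM positive, DMSO 0.5% negative; run in parallel with 48 h PbLuc assay at 37 °C, 5% CO2; viability by CellTiter-Glo luminescence, normalized to controls.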
row,SMILES,cytotoxicity at 10 µM [%]
1,Cc1cccc(CN2C[C@@H](F)[C@@H](OCc3nc4ccccc4[nH]3)C2)n1,8.01
2,Clc1ccc(CN2CCOC[C@H](Oc3cccnc3)C2)cc1,6.12
3,OCCc1cc(CC2(NCc3ccc(C(F)(F)F)cc3)COC2)no1,-4.41
4,O=C1N(Cc2ccccn2)C[C@H]2CN(C3CCOCC3)CCN12,7.94
5,COCCN1C[C@H]2CN(C(=O)c3ccc4c(c3)OCO4)CCN2C1=O,13.7
6,Cc1[nH]c2nc(CNc3cccc(Cl)c3)nn2c(=O)c1C,0.0924
7,CC(C)OCCCNC(=O)C1CC(=O)N(c2n[nH]c3cccc(F)c23)C1 (stereo unspecified),-4.73
8,COC(=O)N1CCC(CNS(=O)(=O)c2cnn(C)c2)CC1,-9.03
9,COCCNC(=O)c1ccc2ccc(N3CCN(CC4CC4)CC3)n2c1,6.59
10,CN(C)CC(=O)N1CCC2(CC1)CN(Cc1cccnc1)C(=O)CO2,-8.99
11,CC(C)NC(=O)c1ccc2c(c1)nc1n2CCN(Cc2ccco2)C1,8.16
12,CC(=O)N1CCN(C(=O)c2sc(-c3ccccc3F)nc2C)CC1,-3.3
13,O=C(Cn1cc(-c2ccccc2)ncc1=O)NC1CCCCC1,-8.03
14,CC(C)[C@H](NC(=O)NC1CCS(=O)(=O)C1)C(=O)NCc1cccnc1 (stereo partly specified),5.47
15,O=C(Cn1ccc2c(Cl)cccc21)N[C@@H](C(=O)O)c1ccccc1,2.19
16,CN1C(=O)C[C@@H]2[C@@H]1CCN2C(=O)c1ccc[nH]1,-14.8
17,CCc1ccc(NC(=O)Nc2c(O)oc3ccccc3c2=O)cc1,5.95
18,CCn1nnc(NCc2cc(Cl)cc(Cl)c2OC)n1,13.6
19,CCCc1nc(NCCCO)c2c(n1)c(C)nn2CC,2.55
20,CN(C)C(=O)c1cn[nH]c1C1CCCN1Cc1cncn1C (stereo unspecified),-1.89
21,CC(C)c1cc(C(=O)N[C@@H]2CC[C@@H](Oc3ccccc3)[C@@H]2O)on1,2.27
22,Cc1c(S(=O)(=O)N2CCCCC2c2nnc(-c3cccs3)o2)cnn1C (stereo unspecified),3.22
23,CN(C)S(=O)(=O)N1CCC(c2c(C(N)=O)sc3ccccc23)C1 (stereo unspecified),4.83

row,SMILES,cytotoxicity at 10 µM [%]
1,CNc1nccnc1C1CN(C(=O)c2c[nH]cn2)CCO1 (stereo unspecified),3.4
2,COc1ccc(SC(C)C(=O)N2CCC(C(=O)N3CCCC3)CC2)cc1 (stereo unspecified),1.03
3,CCc1ccccc1CNC(=O)CNC(=O)C(C)(C)C,2.29
4,O=C(NCCNC(=O)C1CC1)c1sccc1Br,1.66
5,COc1ccccc1CN1CCCC(n2cccn2)C1 (stereo unspecified),2
6,CC(C)CN(CC(O)c1ccccc1)C(=O)Nc1nccs1 (stereo unspecified),-1.96
7,CCN(CCCNC(=O)Nc1ccccc1C(C)C)S(C)(=O)=O,-0.132
8,COc1ccccc1CNC(=O)N1CCCC(CO)C1 (stereo unspecified),0.91
9,Cc1nc(CNCc2ccc(N3CCC(CO)CC3)nc2)cs1,1.58
10,CC(NC(=O)NCC(C)(C)O)c1ccc(-c2cncnc2)cc1 (stereo unspecified),6.27
11,O=C(CN1C=Nc2ccccc2S1(=O)=O)NC1CCCCC1,4.75
12,Cc1ccoc1C(=O)NC(CC(C)C)C(=O)N1CCC(CO)CC1 (stereo unspecified),0.794
13,CC(C)C(C(=O)NCC1CC1)n1cnc2cc(F)c(F)cc21 (stereo unspecified),3.26
14,COc1ccc(CNC(=O)CNc2cc3c(cc2Cl)OCCO3)cc1,-0.238
15,CNC(=O)NC(=O)CCN1CCCC1c1nc(C2CCCCC2)co1 (stereo unspecified),5.44
16,O=C(c1csc(-c2cccs2)n1)N1CCN2CCCCC2C1 (stereo unspecified),-3.04
17,Cc1cccc(COc2ccccc2C(=O)N2CCC(C(N)=O)CC2)c1,-7.08
18,O=C(Cn1cc(C2CC2)nn1)NC(c1cc(F)ccc1F)C1CC1 (stereo unspecified),-12.6
19,CC(CC#N)N(C)Cc1ccc(F)cc1F (stereo unspecified),6.03
20,Cc1ccc2cc(C(=O)N3CCN(S(C)(=O)=O)CC3)[nH]c2c1,-58.1
21,CCN1CCN(C(=O)c2c[nH]c(C(C)C)n2)c2ccccc21,11.2
22,Cc1c(C(=O)N2CCC(C(O)c3ccc(Cl)cc3)CC2)cnn1C (stereo unspecified),-0.916
23,Cc1nc2n(n1)CCN(S(=O)(=O)c1ccc(Cl)cc1)C2,5.76

row,SMILES,cytotoxicity at 10 µM [%]
1,CN(Cc1nc2ccccc2c(=O)[nH]1)C1CC(=O)N(C2CC2)C1=O (stereo unspecified),4.09
2,Cc1ccc(F)c(S(=O)(=O)NCc2cccc(N3CCOC3=O)c2)c1,9.62
3,CN(Cc1ccco1)C(=O)CN1CCc2ccccc2C1,-2.19
4,CCOc1cccc(CSC(C)c2nc(C)no2)n1 (stereo unspecified),-22.6
5,COc1ccccc1CN(CC1CCCO1)C(=O)c1cc(C)n[nH]1 (stereo unspecified),-2.28
6,N#Cc1ccc(SCCC(=O)N(Cc2cccnc2)C2CC2)cc1,12.3
7,Cc1cc(C(C)(O)CNC(=O)C2(C)CCCC2)c(C)o1 (stereo unspecified),-4.88
8,CCNC(=O)NC(=O)CN1CCOC(c2ccc(Br)cc2)C1 (stereo unspecified),2.08
9,CCc1nccn1CC(=O)Nc1cccc(C(=O)OC)c1,-6.88
10,N#Cc1c(F)cccc1NCCCOCC1CCOCC1,-1.25
11,COc1ncccc1C(=O)N1CCC(CNC(C)=O)CC1,3.17
12,CCc1nnc2n1CCN(Cc1csc(-c3ccsc3)n1)C2,-17.5
13,Cc1c(NC(=O)NCC(C)N2CCOCC2)cccc1OC(F)F (stereo unspecified),-2.88
14,N#Cc1c(N)nc2c(c1-c1cnc(N3CCCC3)nc1)COCC2,10.5
15,Cn1ccnc1CCC1CCCCN1Cc1nccn1C (stereo unspecified),8.13
16,O=C(O)c1cccc(C2CCCN(S(=O)(=O)C3CC3)C2)c1 (stereo unspecified),3.24
17,CC1(C)Cc2nc(C(C)(C)C)ncc2C(NC(=O)C2(N)CC2)C1 (stereo unspecified),-2.49
18,COc1cccc(CCC2CCCN(C(C)=O)C2)c1 (stereo unspecified),-15.9
19,O=C(C1CCCO1)N1CCC(n2cc(-c3ccc(F)cc3)nn2)CC1 (stereo unspecified),-1.41
20,Cc1nc(NC(=O)N(C)Cc2ccoc2)nn1C,-6.03
21,Cc1cnn(CCC(=O)N2CCC3(CCC(=O)N(CC4CC4)C3)CC2)c1,-2.62
22,CN(C)Cc1nnc(C2CCCN(c3nc(C(N)=O)cs3)C2)n1C (stereo unspecified),1.05
23,CCNc1ccc(-c2ccnc3c2ccn3C)nn1,-18.1

row,SMILES,cytotoxicity at 10 µM [%]
1,CCn1c(N)nc2cc(C(=O)N(C)Cc3cc(C(C)(C)C)n[nH]3)cnc21,4.53
2,COc1ccccc1[C@@H]1CN(Cc2cc(C(C)(C)C)[nH]n2)C[C@H]1C(=O)O,18.4
3,CCc1ncc(CNC2CC(=O)N(CCc3cccc(Cl)c3)C2)cn1 (stereo unspecified),-3.62
4,CC(=O)c1cn(CC(=O)NC(C(=O)O)C(C)C)c2ccccc12 (stereo unspecified),0.415
5,CCn1cc(NC(=O)C2CCN(CC(=O)NC3CCCC3)CC2)cn1,-6.52
6,Cc1nc(C)n(CC2CCCN(c3ccc(C#N)cn3)C2)n1 (stereo unspecified),-9.67
7,CCc1nc(C)c(C(=O)NCCn2nc3ccccn3c2=O)s1,-9.42
8,CN(C)CC1CN(Cc2nc(-c3ccccn3)no2)CCO1 (stereo unspecified),-5.8
9,CC(NC(=O)NCCCN1CCCCCC1=O)c1nncn1C (stereo unspecified),-0.734
10,CC(C)CCN(CCC(C)C)Cc1nc2c(cnn2C)c(=O)[nH]1,-5.57
11,O=C(COc1ccc2c(c1)CCC2)NS(=O)(=O)c1cccnc1,-4.63
12,CC(C)c1noc(CN2CCN(CCO)CC2)n1,-5.57
13,COC(=O)c1ccc(N2CCN(C(=O)c3cc(C)no3)C(C)C2)cc1 (stereo unspecified),-0.192
14,CNC(=O)CCS(=O)(=O)Cc1cc(Cl)c2c(c1)OCCCO2,-6.31
15,CCc1nc(CN(C(C)=O)C2CCN(Cc3ccccc3F)C2)no1 (stereo unspecified),-12.3
16,COc1ccc(C2=CCN(C(=O)CN(C)S(C)(=O)=O)CC2)cc1,-3.99
17,c1ccc(OCCN2CCc3c(ncn3C3CC3)C2)cc1,-10.3
18,O=S(=O)(CCN1CCc2c(ncn2C2CC2)C1)c1ccccc1,-14.5
19,COc1ncccc1CNC(=O)NC(C)Cn1cccn1 (stereo unspecified),-12.5
20,COc1ccc(C(=O)N2CCCS2(=O)=O)cc1,-1.88
21,CCc1nccn1C1CCCN(C(=O)c2c(C)nsc2NC)C1 (stereo unspecified),-5.86
22,Cn1ccnc1CN1CCCN(C(=O)COC2CCCC2)CC1,-18.1
23,CC(=O)N1CCCN(C(=O)NCCc2ccc(Cl)s2)CC1,-2.24

row,SMILES,cytotoxicity at 10 µM [%]
1,CCCOc1cc(CNC(=O)Nc2cccnc2N2CCCC2)ccn1,-2.06
2,c1coc(-c2noc(CN3CC(n4cccn4)C3)n2)c1,2.96
3,CN(C)C(=O)COCc1cncc2c1CCN(Cc1ccccn1)C2,-2.51
4,NCC1CCC(c2c(C(=O)NCCO)sc3ccccc23)CC1 (stereo unspecified),-11
5,Cc1ccc(N2CCc3c(CN(C)Cc4ccco4)cncc3C2)nn1,-6.57
6,Cn1cc(C(=O)NCc2cn3c(n2)CN(CC2CCOC2)CC3)cn1 (stereo unspecified),5.22
7,CC(C)c1nn(C)c(N(C)C)c1CNCc1cscn1,-5.54
8,Cc1nc(CN2CCC3(CCN(Cc4nccn4C)CC3)C2=O)cs1,-1.43
9,CN(C)C(=O)[C@@H]1CCO[C@@H]2CCN(Cc3ccccc3)C[C@@H]21,-12.1
10,Cc1cccc(CN2C(=O)CCC23CCN(c2ccccn2)CC3)n1,3.2
11,O=C1CC2(CCN(Cc3ccncc3)C2)CN1c1cccc(F)c1 (stereo unspecified),-152
12,O=C1N(c2cncnc2)CCC12CCCN(Cc1ccccn1)C2 (stereo unspecified),-9.35
13,CCOCC1CN(C(=O)c2cnoc2C)Cc2cnn(C)c21 (stereo unspecified),0.384
14,COCCn1cc2c(n1)C(CNCc1ccco1)OCC2 (stereo unspecified),-11.9
15,Cc1ccc(CNC(C)c2ccc(N3CCN(C)CC3)c(F)c2)o1 (stereo unspecified),-2.76
16,CN(C)C[C@@H]1CCC[C@@H]2CN(c3cccnc3)C[C@@H]21,-11.9
17,COCC1CC2(CCN(Cc3cccc(C#N)c3)CC2)CN1C(C)C (stereo unspecified),0.866
18,CC(C)N1C(=O)C2(CCN(C)CC2)c2cc(F)ccc21,-110
19,CN1CC(=O)N(c2ccccc2)CC12CCN(CC1CCOCC1)C2 (stereo unspecified),4.22
